Data from ChEMBL document CHEMBL1143448, “1,8-Naphthyridin-4-one derivatives as new ligands of A2A adenosine receptors” (Bioorg Med Chem Lett, 2005).

Legend:
Adenosine receptor A1 [1] = molecular target: T1, Adenosine receptor A1 (Homo sapiens, UniProt P30542); experiment: Inhibition of [3H]CHA binding to adenosine A1 receptor of human brain cortical membrane
T1 sequence (P30542 whole entry): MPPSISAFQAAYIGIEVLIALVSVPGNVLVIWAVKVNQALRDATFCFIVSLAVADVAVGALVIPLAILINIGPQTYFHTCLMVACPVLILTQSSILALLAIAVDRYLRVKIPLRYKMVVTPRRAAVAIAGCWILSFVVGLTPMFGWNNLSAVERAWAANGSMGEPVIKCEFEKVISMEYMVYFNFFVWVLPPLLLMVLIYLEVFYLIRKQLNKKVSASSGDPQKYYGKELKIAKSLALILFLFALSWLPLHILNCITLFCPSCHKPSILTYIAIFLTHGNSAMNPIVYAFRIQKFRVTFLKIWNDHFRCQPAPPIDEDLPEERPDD
Summary of the method: (§1)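 A1 affinity was taken from displacement of specific [3H]N6-cyclohexyladenosine ([3H]CHA, agonist radioligand) binding in bovine or human cortical membranes. Values are given as Ki in nM ± error.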

Adenosine receptor A1 [2] = molecular target: T2, Adenosine receptor A1 (Bos taurus, UniProt P28190); experiment: Inhibition of [3H]CHA binding to adenosine A1 receptor of bovine brain cortical membrane; summary of the method: as §1
T2 sequence (P28190 whole entry): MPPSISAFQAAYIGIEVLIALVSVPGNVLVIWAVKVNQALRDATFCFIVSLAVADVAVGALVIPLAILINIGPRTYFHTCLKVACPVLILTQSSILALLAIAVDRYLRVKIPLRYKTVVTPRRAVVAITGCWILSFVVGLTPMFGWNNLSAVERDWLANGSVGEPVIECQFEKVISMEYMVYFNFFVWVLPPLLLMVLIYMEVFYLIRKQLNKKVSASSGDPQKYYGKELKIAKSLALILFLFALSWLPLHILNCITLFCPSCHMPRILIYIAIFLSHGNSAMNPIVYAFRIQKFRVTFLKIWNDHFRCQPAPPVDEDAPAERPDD

Adenosine receptor A2a = Adenosine receptor A2a (Homo sapiens, UniProt P29274); experiment: Inhibition of [3H]CGS-21680 binding to adenosine A2a receptor of human striatal membrane
Summary of the method: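 Competition binding to striatal membranes from bovine or human brain, measuring displacement of the specific binding of the tritiated agonist [3H]CGS21680 (2-[[p-(2-carboxyethyl)phenyl]ethyl]amino-5'-N-ethylcarboxamidoadenosine). Affinity reported as Ki (nM) ± error.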

[3] = molecular target: Adenosine receptor A2a (Bos taurus); experiment: Inhibition of [3H]CGS-21680 binding to adenosine A2a receptor of bovine striatal membrane

Sequence of Adenosine receptor A2a (P29274 whole entry): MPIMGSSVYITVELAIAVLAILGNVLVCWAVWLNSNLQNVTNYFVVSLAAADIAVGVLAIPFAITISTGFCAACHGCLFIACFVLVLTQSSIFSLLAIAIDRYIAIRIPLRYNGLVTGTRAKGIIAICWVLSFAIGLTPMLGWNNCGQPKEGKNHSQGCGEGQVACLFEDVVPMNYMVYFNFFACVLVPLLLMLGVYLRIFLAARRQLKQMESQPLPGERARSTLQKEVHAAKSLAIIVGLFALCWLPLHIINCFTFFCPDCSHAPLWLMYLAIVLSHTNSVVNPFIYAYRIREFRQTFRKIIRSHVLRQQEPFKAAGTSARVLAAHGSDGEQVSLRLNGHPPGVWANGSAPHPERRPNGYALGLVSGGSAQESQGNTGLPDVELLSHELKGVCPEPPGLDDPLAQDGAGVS

Compound | Ki (Adenosine receptor A1 [1]) [nM] | Ki (Adenosine receptor A1 [2]) [nM] | Ki (Adenosine receptor A2a) [nM] | Ki [3] [nM]
Cc1ccc2c(O)c(CC(=O)NC3CCCCC3)cnc2n1 | > 10000 | > 10000 | – | –
CCOC(=O)c1cnc2nc(C)ccc2c1O | – | > 10000 | – | –
O=C(NCc1ccccc1)c1cnc2nc(Br)ccc2c1O | – | 5320 | – | –
Cc1ccc2c(O)c(Cc3ccccc3)cnc2n1 | 4180 | > 10000 | 3330 | > 10000
Cc1ccc2c(O)c(CC(=O)NCc3ccccc3)cnc2n1 | > 10000 | > 10000 | 870 | > 10000
Cc1ccc2c(O)c(C(=O)NCc3ccccc3)cnc2n1 | 630 | 280 | – | –
CN(C)c1ccc2c(O)c(C(=O)NCc3ccccc3)cnc2n1 | – | 122 | – | 57
Cc1ccc2c(O)c(C(=O)NCc3ccc(N)cc3)cnc2n1 | – | 2860 | – | 146
Cc1ccc2c(N=[N+]=[N-])c(Cc3ccccc3)cnc2n1 | > 10000 | 3340 | 5360 | 3360
Cc1ccc2c(O)c(C(=O)NN3CCOCC3)cnc2n1 | > 10000 | > 10000 | > 10000 | 8660
O=C(NCc1ccccc1)c1cnc2nc(Cl)ccc2c1O | – | 586 | – | 67
Cc1ccc2c(O)c(C(=O)NCc3ccc(F)cc3)cnc2n1 | 1650 | 1770 | – | –
CC(=O)N(C(C)=O)c1ccc(CNC(=O)c2cnc3nc(C)ccc3c2O)cc1 | – | > 10000 | – | –
O=C(NCc1ccccc1)c1cnc2[nH]c(=O)ccc2c1O | – | > 10000 | – | –
Cc1ccc2c(O)c(C(=O)NCc3ccc(NC(=O)c4ccccc4)cc3)cnc2n1 | – | 7590 | – | 588
Cc1ccc2c(NN)c(Cc3ccccc3)cnc2n1 | > 10000 | 220 | > 10000 | 720
Cc1ccc2c(O)c(C(=O)NCc3ccc(Cl)cc3)cnc2n1 | 1630 | 1740 | – | –
Cc1ccc2c(O)c(C(=O)OCc3ccccc3)cnc2n1 | – | > 10000 | – | > 10000
Cc1ccc2c(Cl)c(Cc3ccccc3)cnc2n1 | > 10000 | > 10000 | – | –
Cc1ccc2c(NC3CCCCC3)c(Cc3ccccc3)cnc2n1 | > 10000 | > 10000 | – | –

Compound | Ki (Adenosine receptor A1 [1]) [nM] | Ki (Adenosine receptor A1 [2]) [nM] | Ki (Adenosine receptor A2a) [nM] | Ki [3] [nM]
Nc1ccc2c(O)c(C(=O)NCc3ccccc3)cnc2n1 | 630 | 970 | – | –
Cc1ccc2c(O)c(C(=O)NC(C)c3ccccc3)cnc2n1 (configuration not stated) | 717 | 418 | – | –
O=C(NCc1ccccc1)c1cnc2nc(NCCc3ccccc3)ccc2c1O | – | 977 | – | –
Cc1ccc2c(S)c(Cc3ccccc3)cnc2n1 | – | 6330 | – | –
Cc1ccc(CNC(=O)c2cnc3nc(C)ccc3c2O)cc1 | 1580 | – | – | –
CC(=O)Nc1ccc2c(O)c(C(=O)NCc3ccccc3)cnc2n1 | – | > 10000 | – | 6780
O=C(NCc1ccccc1)c1cnc2nc(N(CCO)CCO)ccc2c1O | – | > 10000 | – | > 10000
O=C(NCc1ccccc1)c1cnc2nc(NCc3ccccc3)ccc2c1O | – | 677 | – | > 10000
Cc1ccc2c(O)c(C(=O)NCCC(C)C)cnc2n1 | > 10000 | > 10000 | 640 | 1430
Cc1ccc2c(O)c(C(=O)NCc3ccc([N+](=O)[O-])cc3)cnc2n1 | – | 1630 | – | 99
COc1ccc(CNC(=O)c2cnc3nc(C)ccc3c2O)cc1 | 4370 | > 10000 | 2410 | 740
Cc1ccc2c(O)c(C(=O)NCc3ccco3)cnc2n1 | 300 | 1350 | – | –
Cc1ccc2c(O)c(C(=O)NC3CCCCC3)cnc2n1 | > 10000 | > 10000 | – | –
Cc1ccc2c(O)c(Cc3ccccc3Cl)cnc2n1 | 4160 | 8730 | – | –
Nc1ccc2c(O)c(C(=O)NCc3ccc(Cl)cc3)cnc2n1 | 6240 | 4490 | 500 | 540
Cc1ccc2c(O)c(C(=O)NCCc3ccccc3)cnc2n1 | 730 | 680 | 150 | 140
Cc1ccc2c(O)c(C(=O)NC3CCC(C)CC3)cnc2n1 (configuration not stated) | 5600 | 6000 | 360 | 390
O=C(NCc1ccccc1)c1cnc2ncccc2c1O | – | 2750 | – | 1170
O=C(NCc1ccccc1)c1cnc2nc(NC3CCCCC3)ccc2c1O | – | > 10000 | – | –
Cc1ccc2c(O)c(C(=O)NN3CCN(C)CC3)cnc2n1 | > 10000 | > 10000 | – | –
